# Apaf-1 inh – human Apaf-1 inhibition | O14727 | reconstituted apoptosome caspase-3 activity, DEVD-Rh110 fluorescence | inhibition, % at 20 µM | 330,000 compounds, 0.71% hits | AID 489030; active = inhibition of at least 40% at 20 µM;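 note: plate controls were DMSO wells for no effect and DEVD-CHO caspase inhibitor wells for full effect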
#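 detection = Rh110 fluorescence intensity | test system = biochemical Apaf-1 apoptosome reconstitution | also added = cytochrome c and DEVD-Rh110 substrate | schedule = 30 min plus 50 min, RT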
# PREPL inh – inhibits the human prolyl oligopeptidase-like enzyme; inhibition, % at 5.96 µM; 320,000 compounds, 0.68% hits; recombinant PREPL, fluorescence polarization activity-based probe; AID 2751; Q4J6C6; in the data active = inhibition above about 43%;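 note: 0% = enzyme with DMSO and 100% = wells lacking enzyme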
# Target sequence (Q4J6C6 whole entry, looked up): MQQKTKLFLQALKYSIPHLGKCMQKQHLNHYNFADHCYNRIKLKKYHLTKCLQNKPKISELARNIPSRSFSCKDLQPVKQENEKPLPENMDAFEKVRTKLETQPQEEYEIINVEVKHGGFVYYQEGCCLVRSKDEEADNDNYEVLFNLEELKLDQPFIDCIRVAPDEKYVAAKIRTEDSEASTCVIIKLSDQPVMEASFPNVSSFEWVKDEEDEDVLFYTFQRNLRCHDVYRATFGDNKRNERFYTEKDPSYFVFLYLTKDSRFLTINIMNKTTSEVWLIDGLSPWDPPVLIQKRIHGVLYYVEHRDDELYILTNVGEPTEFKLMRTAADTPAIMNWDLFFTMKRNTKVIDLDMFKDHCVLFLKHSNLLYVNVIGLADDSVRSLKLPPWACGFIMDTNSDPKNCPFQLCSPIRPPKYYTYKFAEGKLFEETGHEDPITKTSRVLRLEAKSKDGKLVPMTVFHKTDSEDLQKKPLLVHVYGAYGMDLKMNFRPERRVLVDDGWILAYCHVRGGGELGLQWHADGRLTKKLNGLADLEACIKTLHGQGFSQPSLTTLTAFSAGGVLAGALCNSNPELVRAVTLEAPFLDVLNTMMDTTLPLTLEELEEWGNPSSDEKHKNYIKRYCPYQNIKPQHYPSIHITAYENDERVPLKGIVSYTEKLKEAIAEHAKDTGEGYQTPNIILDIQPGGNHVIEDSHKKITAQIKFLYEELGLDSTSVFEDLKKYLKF
# MEKK2wt PB1 HTS – raises or lowers MEK5 binding to wildtype human MEKK2 PB1 domain; bead flow cytometry, Alexa488-MEK5 binding to MEKK2 WT; actives lie on both sides; binding response (% of control), % at 10 µM; 290,000 compounds, 1.1% hits; in the data active = binding response below about 67% or above about 130%
# MEKK3 PB1 HTS – modulators (inhibitors or enhancers) of MEK5 binding to human MEKK3 PB1 domain. AID 1529. 290,000 compounds, 1.4% hits. Q99759. bead-based flow cytometry, Alexa488-MEK5 binding to MEKK3; actives lie on both sides; 0 = blocked by unlabeled MEK5, 100 = vehicle. binding response (% of control), % at 10 µM;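 active = binding response more than 3 SD above or below the average of its plate-row segment, actives on both sides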;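 note: Alexa488 bead fluorescence after subtracting the streptavidin-only scavenger bead signal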
# UBC13 inh – inhibitors of human UBC13 polyubiquitin chain formation. P61088. TR-FRET. inhibition, % at 20 µM. 330,000 compounds, 0.47% hits; in the data active = inhibition above about 45%, passing the limit was not always enough
# MEKK2mut PB1 HTS – signal of MEK5 binding to mutant human MEKK2 PB1 domain. 290,000 compounds, 0.35% hits. AID 1530. percent response, % at 10 µM. bead flow cytometry, Alexa488-MEK5 binding to MEKK2 mutant; in the data active = percent response above about 24%, passing the limit was not always enough
# Apaf-1 inh conf2 – Apaf-1 inhibition, single-dose confirmed; shares compounds with Apaf-1 inh; reconstituted apoptosome, caspase-3 DEVD-Rh110 fluorescence; inhibition, % at 20 µM; 1,800 compounds, 25% hits; AID 504614;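 active = mean inhibition of at least 40% at 20 µM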;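 note: plate controls were DMSO wells for no effect and DEVD-CHO caspase inhibitor control wells for full effect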
# Rh110 interf inh – counter-screen for Apaf-1 inhibitors: fluorescence interference. shares compounds with Apaf-1 inh. Rh110 fluorescence interference, quenched caspase reaction. activation (fluorescence interference), % at 20 µM. 1,800 tested, under 10 active;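 active = signal rise of 40% or more at 20 µM, treated as a fluorescence artifact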
# Fluor interf inh – counter-screen for Apaf-1 inhibitors: fluorescence interference, dose response | IC50, µM | AID 588538 | 460 tested, under 10 active | fluorescence interference counterscreen, Apaf-1 assay format | shares compounds with Apaf-1 inh; call rule not given here
# Numbers without * were called inactive; . = no result shown; ! = a repeat was not active; [ ] = remark or other dose. Hits are enriched below; roughly 3.1% of the tested compounds scored in any of these assays.
SMILES,Apaf-1 inh,PREPL inh,MEKK2wt PB1 HTS,MEKK3 PB1 HTS,UBC13 inh,MEKK2mut PB1 HTS,Apaf-1 inh conf2,Rh110 interf inh,others
CC(C)=CCC/C(C)=C/CC/C(C)=C/CC/C(C)=C/CC1=C(C)C(=O)c2ccccc2C1=O,25.8,-6.1,107.0,103.0,-27.3,3.0,.,.,
COc1cc(Br)c(C(=O)c2nccc3cc(OC)c(OC)cc23)cc1OC,88.8*,26.0,102.0,102.0,-103.8,0.0,79.1*,2.9,Fluor interf inh=>100
COc1ccc(Cl)cc1NC(=O)CN(C)C(=O)Cn1cnc2c1c(=O)n(C)c(=O)n2C,-5.0,2.9,.,.,0.7,.,.,.,
C=CCNC(C(=O)Nc1cccc(OC)c1)c1ccccc1 (centres undefined),42.9*,6.7,80.0,91.0,-0.2,-11.0,-5.6,3.0,
Cc1ccc(NC(=O)COc2ccccc2)cc1Cl,7.6,-0.8,109.0,108.0,-7.4,16.0,.,.,
O=S(=O)(/N=C(/c1ccccc1)N1CCOCC1)c1ccc(F)cc1,7.8,15.7,97.0,95.0,-2.3,-10.0,.,.,
Cc1cc2cc(CNC(=S)Nc3ccc(OC(F)(F)F)cc3)ccc2n1C,59.1*,-1.7,94.0,96.0,-22.7,-4.0,14.6,13.9,
CNC[C@@H]1Oc2ccc(NS(=O)(=O)c3ccc(Cl)cc3)cc2C(=O)N([C@H](C)CO)C[C@@H]1C,45.1*,15.4,.,.,41.8,.,18.7,17.5,
CCOC(=O)c1cnc(-n2nc(C)cc2C)nc1NC1CCCCC1,41.7*,7.5,96.0,102.0,15.8,-2.0,19.4,-2.7,
COc1cccc2c1C(=O)c1c(O)c3c(c(O)c1C2=O)C[C@@](O)(C(=O)CO)C[C@@H]3O[C@H]1C[C@H](N)[C@H](O)[C@H](C)O1,57.7*,23.6,50.0*![inhibitor],47.0*![inhibitor],-267.8,-9.0,60.9*,0.2,Fluor interf inh=>100
NC(=O)CSc1nc2scc(-c3ccc(Cl)cc3)c2c(=O)n1Cc1ccccc1,46.9*,2.6,90.0,99.0,-16.2,1.0,18.5,1.5,
CCOC(=O)N1CCN(C2=C(NS(=O)(=O)c3ccccc3)C(=O)c3ccccc3C2=O)CC1,48.5*,7.6,95.0,98.0,-55.2,-3.0,24.1,0.1,
CN1CCN(C(=O)C2=C[C@H](c3ccc(C(F)(F)F)cc3)C[C@H](OCCCCO)O2)CC1,6.6,20.2,101.0,100.0,1.3,2.0,.,.,
O=C(/C=C/c1ccccc1)N/C(=C/c1ccccc1)C(=O)N1CCCCC1,0.1,0.3,103.0,107.0,-0.5,6.0,.,.,
O=C(O)COc1ccccc1/C=N/NC(=O)c1ccc(F)cc1,-24.6,7.1,99.0,102.0,-8.4,-2.0,.,.,
Cc1ccc(NC(=S)Nc2cccc3cnccc23)c(C)c1,96.4*,24.8,94.0,99.0,-50.4,-2.0,12.5,-0.2,
CCN1CCN(C2=C(NS(=O)(=O)c3ccc(Br)cc3)C(=O)c3ccccc3C2=O)CC1,88.2*,26.4,103.0,100.0,-101.0,2.0,46.5*,1.4,Fluor interf inh=>100
O=C(CSc1ccccc1)Nc1nnc(C2CC2)s1,4.1,8.3,98.0,93.0,0.8,1.0,.,.,
CC(C)(C)OC(=O)NCc1ccc(CNC(=O)c2[nH]cnc2C(=O)NCC(=O)OCc2ccccc2)cc1,10.1,-12.9,100.0,105.0,-19.5,-3.0,.,.,
COc1cc(/C=C2\C(=O)N(CCC#N)N=C2C)ccc1OCC(=O)Nc1ccccc1,93.5*,0.7,98.0,100.0,-34.7,-1.0,7.2,-2.3,
CC(C)CC(NC(=O)C1CCC(C)CC1)C(=O)Nc1ccccn1 (centres undefined),17.5,-0.3,98.0,102.0,-6.5,-4.0,.,.,
CCCCSc1nnc2[nH]c(=O)cc(N)n12,-1.4,8.1,106.0,104.0,-17.2,5.0,.,.,
CC(C)(C)c1[nH]nc2c1C(c1cccnc1)C(C#N)=C(N)O2 (centres undefined),-13.3,-1.5,101.0,104.0,3.2,6.0,.,.,
CCOc1ccc(-c2cc(C(=O)NCCCn3ccnc3)c3cc(Br)ccc3n2)cc1,42.5*,-3.3,111.0,100.0,3.4,3.0,-0.6,9.1,
CCc1ccc(NC(=S)Nc2cccc3cnccc23)cc1,88.6*,9.3,98.0,100.0,-22.9,0.0,43.4*,21.1,Fluor interf inh=>100
SMILES,Apaf-1 inh,PREPL inh,MEKK2wt PB1 HTS,MEKK3 PB1 HTS,UBC13 inh,MEKK2mut PB1 HTS,Apaf-1 inh conf2,Rh110 interf inh,others
Cc1ccc(C(=O)Nc2ccccn2)cc1S(=O)(=O)N1CCOCC1,42.8*,-4.8,.,.,18.9,.,33.1,3.2,
CC1CCN(S(=O)(=O)c2cccc(C(=O)NNC(=O)c3ccco3)c2)CC1,-15.0,-1.6,99.0,94.0,1.8,-1.0,.,.,
Cc1ccc(C)c(N2N=C(C(=O)OCc3nnc(-c4ccccc4)o3)CCC2=O)c1,0.5,-3.2,.,.,-6.1,.,.,.,
CSCCC(NC(=O)c1ccccc1Cl)C(=O)N1CCN(c2ccccn2)CC1 (centres undefined),-7.9,-3.5,99.0,100.0,6.3,1.0,.,.,
Cc1cc(C)c(S(=O)(=O)NCc2ccc3c(c2)cc(C)n3C)c(C)c1,44.0*,-16.9,94.0,95.0,6.0,0.0,3.1,-1.4,
O=C1C(Cl)=C(N2CCC(C(=O)O)CC2)C(=O)c2ccccc21,74.9*,16.5,105.0,103.0,-59.2,7.0,52.6*,1.8,Fluor interf inh=>100
C(=N\c1c(-c2ccccc2)nc2n1CCS2)/c1ccccc1,41.0*,1.9,105.0,103.0,-4.1,4.0,31.8,5.7,
Cc1ccc(NC(=O)c2nc[nH]c2C(=O)NCC(=O)OC(C)(C)C)cc1,14.5,11.8,103.0,85.0,6.0,0.0,.,.,
Cc1ccc(CNC(=O)C(=O)NCC2OCCN2C(=O)c2ccc(Cl)cc2)cc1 (centres undefined),12.4,0.3,99.0,104.0,0.7,2.0,.,.,
COc1ccc(CN(C)C(=O)c2cc(S(=O)(=O)N3CCOCC3)ccc2N2CCCC2)cc1,9.5,30.2,.,.,-0.4,.,.,.,
COc1cccc(C(c2c(C)[nH]n(-c3ccccc3)c2=O)c2c(C)[nH]n(-c3ccccc3)c2=O)c1OC,96.8*,4.4,104.0,119.0,-33.5,0.0,30.5,6.3,
S=C(Nc1ccc2nsnc2c1)N1CCCC1,98.4*,-8.0,98.0,99.0,-26.7,-4.0,8.4,-0.3,
CCOc1ccc(CCNC(=O)COC(=O)C2=NNC(=O)CC2)cc1OCC,7.5,-0.3,.,.,-4.1,.,.,.,
CC1=NOC(=O)/C1=C\c1ccc(-c2ccc(Br)cc2C(=O)O)o1,8.8,-3.9,99.0,102.0,-8.4,2.0,.,.,

# Bioassay records as filed in PubChem BioAssay.
